Data set [1] in a line: Reactivity of covalent reactive group using GSH reaction assessed as pseudo-first-order reaction at 60 degC by mass spectrometry.
The nature of data set [2]: GSH reactivity assessed as reaction half life through transition state modeling at pH 7.4. In kind it is physicochemical. The settings on record: glutathione (GSH) reaction mixture.
A short description of data set [3]: Reactivity of covalent reactive group using GSH reaction assessed as pseudo-first-order reaction at 37 degC by mass spectrometry. In a few lines:
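Automated liquid handler at 37 °C under N2 with degassed solutions. The mix holds 1 mM electrophile, 10 mM GSH and 0.10 mM indoprofen internal standard in 100 mM potassium phosphate pH 7.4:ACN 90:10. Sampling was hourly for 7 h, each sample diluted 10-fold in water. Pseudo-first-order k gives t1/2. Controls had no GSH.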

Data set [4] can be described thus: Reactivity of covalent reactive group using GSH reaction assessed as pseudo-first-order reaction at 37 degC by nuclear magnetic resonance spectroscopy. The method in brief: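 Electrophile standard at 2 mM and GSH solution at 20 mM, both in 100 mM phosphate pH 7.4 with 10% D2O, combined in an NMR tube. 1D 1H spectra with presaturation were acquired hourly for about 19 h. Pseudo-first-order k came from the natural log of the electrophile resonance area versus time, converted to t1/2.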

Consider `CNC(=O)C(C)Cl` (stereo unspecified), for which the K in data set [1] came out at 0.6 ×10⁻³ /min.

For `CNC(=O)CBr`, the half-life in data set [2] was less than 0.08 h. The K in data set [3] is more than 140 ×10⁻³ /min. `CN1CCC=CS1(=O)=O`: the K in data set [3] amounted to 0.2 ×10⁻³ /min. Take `N#Cc1ccccn1`: the half-life in data set [2] is 25 h. Further, the K in data set [4] is 0.5 ×10⁻³ /min. In the case of `CNC(=O)C1=CCC1`, the K in data set [1] stood at 0.6 ×10⁻³ /min. On the same count and under the same terms, to `CNC(=O)C1=CCCC1` belongs less than 0.2 ×10⁻³ /min.

As for `CC#CC(=O)NC`, the K in data set [4] worked out at 0.3 ×10⁻³ /min. Turning to `C=CC(=O)NC`, the half-life in data set [2] was 17 h. Besides, the K in data set [4] came to 0.7 ×10⁻³ /min. Turning to `C/C=C(\C)S(=O)(=O)NC`, the K in data set [1] is less than 0.2 ×10⁻³ /min. Turning to `C=CC(=O)N1CCCCC1`, in data set [3], the K came to 0.4 ×10⁻³ /min. Take `CN1CC=CC1=O`: the K in data set [3] was determined as 0.4 ×10⁻³ /min. For the molecule `C=C(C)S(=O)(=O)NC`, the K in data set [3] is less than 0.2 ×10⁻³ /min; in data set [1], 0.4 ×10⁻³ /min. Turning to `N#CN1CCCCC1`, the K in data set [4] was 0.8 ×10⁻³ /min. Take `CNC(=O)/C=C/CN1CCOCC1`: in data set [2], the half-life was 28 h.

`C=CC(=O)NCc1cccc(OC)c1`: the K in data set [3] came out at 0.4 ×10⁻³ /min.

`CC1CCCN1C#N` (stereo unspecified): the K in data set [4] was found to be 0.6 ×10⁻³ /min. Regarding `C=C(C)C(=O)Nc1ccccc1`, the K in data set [1] stood at 0.2 ×10⁻³ /min. With `CNC(=O)CCl`, the half-life in data set [2] is 3.2 h. Moreover, in data set [3], the K came out at 3.6 ×10⁻³ /min. As for `CN1CC=CS1(=O)=O`, in data set [3], the K is 0.4 ×10⁻³ /min. As to `N#CN1CCCC1` [CYANO-PYRROLIDINE], the half-life in data set [2] is 2.2 h. In addition, the K in data set [4] is 5.3 ×10⁻³ /min.

Source of the values: ChEMBL document CHEMBL3352789, “Chemical and computational methods for the characterization of covalent reactive groups for the prospective design of irreversible inhibitors” (J Med Chem, 2014).
